Measurements as given in publication PMC3785103 (Molecular pharmaceutics, 2013).
Like-named read-outs stand apart in the source and are kept apart here. [ ]: non-standard residue; d: D form. d2Nal = N[C@H](Cc1ccc2ccccc2c1)C(=O)O; Nle = CCCC[C@H](N)C(=O)O

How the values were obtained:
[1] = parameters: species or system mouse; conditions: mean±s.d. of 10 simulations
in vivo = conditions: female, nu/nu, mouse
[2] = system: A375/MC1R and A375 xenograft tumors; test: in vivo; conditions: female, nu/nu, mouse, 5 nmol/kg
MC1R = conditions: read-out: Ki for MC1R, cited from earlier work
MC5R [3] = test: Co-injection of MC5R-selective ligand to block kidney uptake of probe; assay type: in vivo, mouse; conditions: 5 nmol/kg MC1RL-800 co-injected with 1 nmol/kg MC5R-selective ligand, 2 h
Outline: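 Female nu/nu mice (6–8 weeks) carried s.c. xenografts: 1 × 10⁶ A375/MC1R cells in the right flank and parental A375 cells in the left. At 500–800 mm³ tumor volume, mice received 5 nmol/kg MC1R ligand–IRDye800CW i.v. (tail vein, in 100 μL sterile saline) co-injected with 1 nmol/kg MC5R-specific ligand. Fluorescence imaging used mean pre-injection tumor signal subtracted from normalized post-injection ROI intensities.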

MC5R [4] = conditions: read-out: Ki for MC5R; unlabeled peptide ligands; cited from earlier work

| Compound | Kki, rate of accumulation of ligand in the kidney specific binding compartment [1] | Kko, rate of clearance of ligand from kidney back to the bloodstream [1] | Kni, rate of accumulation in non-specific tissue [1] | Kno, rate of clearance from non-specific tissue [1] | Kto, rate of clearance from tumor specific binding compartment [1] | Kti, rate of probe accumulation in tumor specific binding compartment ([1]; fit to 3 nmol/kg ex vivo data) | half-life (in vivo; 5 nmol/kg, half-life (clearance) in the tumor) | half-life (in vivo; half-life (clearance) in negative tissue) | half-life (clearance) in the tumor [2] | Ki (MC1R; NIRF dye conjugates) | decrease of A375/MC1R tumor signal (MC5R [3]) | Ki (MC1R; unlabeled peptide ligands) | Ki (MC5R [4]) |
| --- | --- | --- | --- | --- | --- | --- | --- | --- | --- | --- | --- | --- | --- |
| CC1(C)C(=CC=C2CCCC(C=CC3=[N+](CCCCS(=O)(=O)[O-])c4ccc(S(=O)(=O)O)cc4C3(C)C)=C2Oc2ccc(S(=O)(=O)O)cc2)N(CCCCCC(=O)NCCN2C(=O)CC(SCCC(=O)NCCCC[C@H](NC(=O)CNC(=O)[C@H](Cc3c[nH]c4ccccc34)NC(=O)[C@H](CCCNC(=N)N)NC(=O)[C@@H](Cc3ccccc3)NC(=O)[C@H](Cc3c[nH]cn3)NC(=O)CCCc3ccccc3)C(N)=O)C2=O)c2ccc(S(=O)(=O)O)cc21 (stereo partly drawn) [MC1RL-800, 4-phenylbutyryl-His-DPhe-Arg-Trp-Gly-Lys(Mpr-IRDye800CW)-NH2] | 1E-2+6.8E-3 (NU.h)^−1 | 0.96 ± 0.14 h⁻¹ | 1.8 ± 0.2 (NU.h)^−1 | 2.3 ± 0.6 h⁻¹ | 26+12 (h)^−1 | 2.7+1.4 (NU.h)^−1 | 1320 min | 960 min | ~22 h | 0.4 ± 0.1 nM | 28% | – | – |
| H-YV[Nle]GH[d2Nal]R[dF]DRFG-NH2 [reference compound] | – | – | – | – | – | – | – | – | – | – | – | 5.6 nM | 0.71 nM |
| 4-phenylbutyryl-His-DPhe-Arg-Trp-Gly-Lys(hex-5-ynoyl)-NH2 [unlabeled ligand] | – | – | – | – | – | – | – | – | – | – | – | 0.24 nM | 46 nM |
